Measurements reported in the EternaBench riboswitch data.

System: MS2 coat protein
Assay: apparent Kd, MS2 coat protein; higher = weaker binding; RNA-MaP array; FMN 200 µM where present
Method in brief: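 Each design was made on Illumina sequencing-chip clusters by stalled E. coli RNA polymerase and titrated with SNAP-549-labelled MS2 coat protein from 0.7 or 1.5 nM, doubling to 3 µM, in the absence and then the presence of constant ligand. The buffer was 100 mM Tris-HCl pH 7.5, 80 mM KCl, 4 mM MgCl2, BSA, DTT, yeast tRNA and Tween-20. The apparent Kd is the median of filtered per-cluster fits of binding curves, with green signal normalised to red-channel RNA signal and control-cluster median Fmax.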

[1] = designed as: OFF switch for flavin mononucleotide, no ligand
[2] = ligand present: flavin mononucleotide, designed as: OFF switch for flavin mononucleotide
[3] = designed as: ON switch for flavin mononucleotide, no ligand
[4] = ligand present: flavin mononucleotide, designed as: ON switch for flavin mononucleotide

Sequence | apparent Kd [1] | apparent Kd [2] | apparent Kd [3] | apparent Kd [4]
GGAAAUCAUGUAGGAUAUGCAUGGCGAAGCUACGCAGAAGGACAUGAGGAUCACCCAUGUUAUAGCUACCCAGUUCGGUGGCAA | 0.133 µM | 0.18 µM |  | 
UAUGAUUGAGGAUAUUGUACUGCUGACAUGAGGAUCACCCAUGUAUGCUAACUCGGCCGUCGAGAAGGCAAUUAUG | 0.141 µM | 0.051 µM |  | 
GCAGGAUAAGUGAGGAUAUACCUAUGGAUACAUAGGUAGAAGGCACAUGAGGAUCACCCAUGUUCCUUGCCUGC | 0.013 µM | 0.0427 µM |  | 
AAAACAUGAGGAUCACCCAUGUAAAGAUCGGUUAAUUGUUGUGAGGAUAUACUAAAUUUUAGGUUGUAGAAGGCACUGGGUACA |  |  | 0.0432 µM | 0.0549 µM
UUUUAACAUGAGGAUCACCCAUGUGAGGAUAUCGAAAUUUAUAUUAAUAUUUAUUAUACGAGAAGGCACAUUUU | 0.0736 µM | 0.097 µM |  | 
CAGUUCUGAGGAUAUCCAUCCUCCUACAUGAGGAUCACCCAUGUUUCCCUCUGGGUUUUCGGAGAAGGCAGUUAUC | 0.299 µM | 0.547 µM |  | 
GCCGAAAGUGUGAGGAUAUACCUAUGGAUACAUAGGUAGAAGGCACAUGAGGAUCACCCAUGUGUUUCAACGGC | 0.0193 µM | 0.0716 µM |  | 
UCAGGCUUCGAGAAGGACAUGAAUCGUAGCAUUGCUACGAUCAUAGAUACAUGAGGAUCACCCAUGUAGGAUAUCGGAGUCUGC | 0.0058 µM | 0.00587 µM |  | 
UGUUGAUAGCAGAAGGACAUGAGGAUCACCCAUGUAUGGAUACAAAUAUAUGUAGGAUAUGCUAUUAACUAAGAGUGAGCGUUC | 0.00912 µM | 0.0244 µM |  | 
GGUGCAAUGUAGAAGGCAGAUCUGAUUCAGAUCUGAGGAUAUACAUGAGGAUCACCCAUGUUAUGCACCAGCACGAGAGUGCAA | 0.00657 µM | 0.0126 µM |  | 
AAUAUGUUGCAGAAGGCUAUAUUUUUUUAGUACCUCAUGACAUGAGGAUCACCCAUGUUUUUGUUGGAGGAUAUGCAAUAUAUU | 0.00807 µM | 0.00756 µM |  | 
AUGCUUUUUGUAGGAUAUACAUUUUGUACGUAUGUAGAAGGACAUGAGGAUCACCCAUGUAAAUAAAUAUUAAAUAUCAUACUU | 0.0546 µM | 0.0396 µM |  | 
AAAAAACAUGAGGAUCACCCAUGUCAGGAUAUCGUGCAGAAAAAAAAAAAAAACUGCACGAGAAGGGACAUGAA | 0.236 µM | 0.192 µM |  | 
AGUAAGAUGCAGAAGGUGUCAGCGAGAGCUACGACAUGAGGAUCACCCAUGUACUAGUGAGAGUACAAGGAUAUGCAUCUUACA |  |  | 0.0763 µM | 0.00854 µM
GGAUAGGACAGAGGAUAUACGUGCUAGAGAUACUAGCAAAAUUUCCUCACAUGAGGAUCACCCAUGUAGAAGGCCGUCCUAUCG | 0.00602 µM | 0.0197 µM |  | 
AACACACAUGAGGAUCACCCAUGUGAGGAUAUCAUGCUUCGUAGUAAACUACGAAGUGUGAGAAGGCACAUGUU | 0.0624 µM | 0.193 µM |  | 
UUUUAACAUGAGGAUCACCCAUGUGAGGAUAUCGAAAUUUAUAUUAAUAUUAUUAAUUCGAGAAGGCACAUUUU | 0.117 µM | 0.117 µM |  | 
GGAUGACAAAGUCAUCCCGCUUUGACAUGAGGAUCACCCAUGUAGGAUAUAUUAAUCAAAGAUUAAUAGAAGGACAUGUUUCUG | 0.0724 µM | 0.174 µM |  | 
UUUUACUAGUAAGGAUAUACUAGCGAUUAGCUUGUAGAAGGUGCAGUCUUAUGUAUAACAUGUUAACAUGAGGAUCACCCAUGU |  |  | 0.125 µM | 0.0376 µM
UUGUUGUAUGUAGGAUAUGCGUAUUAUUAUUAUGCAGAAGGACAUGAGGAUCACCCAUGUAUAUUAUUAUUAUAUGUUAUAUAU | 0.0262 µM | 0.0363 µM |  | 
AUAUACGUUGAGGAUAUGCGAAUAAGUAUAGUUGCAGAAGGCGACACAUGAGGAUCACCCAUGUUCAUGGACAC | 0.0282 µM | 0.0446 µM |  | 
UUUUUAUUUGUAGGAUAUGGAGACAUGAGGAUCACCCAUGUAUGAUAAGCUAAAUUAUGAUGUGGCCAGAAGGAUAUUAUUUUU |  |  | 0.0511 µM | 0.0726 µM
AUGGCGUGAGGAUAUGCGCAGGUUAACAUGAGGAUCACCCAUGUGGGCAUUGGUUUUCACGCAGAAGGUACGUUAA | 0.0145 µM | 0.0152 µM |  | 
CAGGUAGCUAGAGGAUAUACACGUCUGGAUAAACCAGACGAAUAAACCACAUGAGGAUCACCCAUGUAGAAGGCUAGCUGCCUG | 0.0152 µM | 0.0227 µM |  | 
CGAUAUGAUAGAGGAUAUGUAAUACAUGAGGAUCACCCAUGUUACAUGGGAAUUAUAAAUAAUUAACAGAAGGCUAUUCUAUCG | 0.0638 µM | 0.177 µM |  | 
UGAUAGGACAGAGGAUAUACGGAUAGGAUCUACUAUCCUCCUUAAAUAACAUGAGGAUCACCCAUGUAGAAGGCUGUCCUAUCU | 0.0173 µM | 0.039 µM |  | 
GGGCUGUCAGGAUAUGGGUUUGGGCCCGAAAGGGCCCGGGCCCAGAAGGGACAUGAGGAUCACCCAUGUGGCCC | 0.0321 µM | 0.0338 µM |  | 
GUCGAGUGAGGAUAUUGAAUCGGUGGCAGACCACACGAGCUCGAGAAGGCACAUGAGGAUCACCCAUGUGGGUC | 0.0281 µM | 0.0416 µM |  | 

Sequence | apparent Kd [1] | apparent Kd [2] | apparent Kd [3] | apparent Kd [4]
ACAUAAAUUCGAGGAUAUCGGUGAAAUAAUUUACGAGAAGGCGAUAAUAGUUAUAGACUUAUAGACAUGAGGAUCACCCAUGUA |  |  | 0.0303 µM | 0.0276 µM
UGUGCGUUGAUCUUCGAUCGGAGUACAUGAGGAUCACCCAUGUAGGAUAUUCAAAGACGCAGAUAGGAGAAGGACAUCGGAUUA | 0.00963 µM | 0.00883 µM |  | 
UUAGAUUAUGAAGGAUAUGGAUCUUAUUAUUAACCAGAAGGUCAACUCAACAUGAGGAUCACCCAUGUAUAAAGGGUAUUAGUU | 0.134 µM | 0.132 µM |  | 
ACAUGAGGAUGAGGAUAUUCAUACAUGAGGAUAGAAGAAGGCAUACAUGAGGAUCACCCAUGUAUACACAUGAGGAUCCCUUAU | 0.0811 µM | 0.156 µM |  | 
CGAAACUACGAGAAGGACAUGUGGUCCUUCAGUUACAUGAGGAUCACCCAUGUAGGAUAUCGUAGUUUCAGGAUCGUGAGAUCA | 0.0374 µM | 0.007 µM |  | 
UAUGUAUUCGUAGGAUAUCCGUCGCCACCGUGUGGAGAAGGACGAACAUGAGGAUCACCCAUGUAUCAUGGUGUAGACACUUUC | 0.126 µM | 0.183 µM |  | 
AAAAAACAUGAGGAUCACCCAUGUCAAAAGACGUGAGGAUAUGUACAGACUUCGGUCUGUACAGAAGGCACGAAAA |  |  | 0.0254 µM | 0.0212 µM
UUAAGCAAGGAGAAGGCCCAGGUGGGCCAUCACAUGAGGAUCACCCAUGUGGGAGGAUAUCCGGGCCCACGCUUAUCCGCGGGC | 0.0076 µM | 0.0126 µM |  | 
GGGCGACAUGAGGAUCACCCAUGUAACCUAAACGAAGGAUAUGGGCCUGAACGUCCAGGACCAGAAGGUCGGAAAU |  |  | 0.0236 µM | 0.0179 µM
CUGAUGUGAGGAUAUCGGGCUACAGCCAGGCUGCUAGCAUACGAGAAGGCACAUGAGGAUCACCCAUGUGAGAA | 0.0483 µM | 0.0491 µM |  | 
GGACAUUUACAGAAGGGCAAGCUCGAAAGCGGAGAACGCGAACGAGCUUGCAGGAUAUGUUGAACAUGAGGAUCACCCAUGUCU |  |  |  | 0.00708 µM
UCCUCUGUAUGAGGAUAUCCGAAUACGUGAGGCGCUGCCGGCUCAUCAUCAGGAGAAGGCAUACAUGAGGAUCACCCAUGUCGA | 0.141 µM | 0.0633 µM |  | 
CUCGCGUUAGGAUAUGCUAGCUGAGAAUAAUCUGCAGCGGUGCAGAAGGAACAUGAGGAUCACCCAUGUAGGGA | 0.278 µM | 0.0436 µM |  | 
AUUACAAUUUUAUACAUGAGGAUCACCCAUGUUAUAAGUCAUGAGGAUAUGGUAUUGUAGUUAUUCCAGAAGGCAUUUAGCUAA |  |  | 0.00875 µM | 0.00764 µM
CCGACAUGAGGAUAUCCAUCUGGAUCAGACUAGAUCCUGAUGGAGAAGGCACAUGAGGAUCACCCAUGUUACGG | 0.373 µM | 0.0891 µM |  | 
CGAUAUUAUGCAGGAUAUCUCCCUUGAAUGAGGAGAGAAGGGCAUAGGGAGACAUAAGCCUUAUUACAUGAGGAUCACCCAUGU | 0.00967 µM | 0.00835 µM |  | 
GCGUAUAUAAGAUUUAUAAAACAGUCAGAAGGUGAUAAGACGACAUGAGGAUCACCCAUGUAAUUCAAGGAUAUGAUAAUGCGC |  |  | 0.0563 µM | 0.0154 µM
CCAUCGGAAGGAUAUACAUGAGGAUCACCCAUGUGCGAGCCCGCGCUCUCGGGAAGAUGUAGAAGGUUCAAGAA | 0.0359 µM | 0.0363 µM |  | 
ACUAGAUGAGGAUAUACACAUUUUAGUGUUCCUCUAGAUUAACAUGAGGAUCACCCAUGUAGAAGGCAUCAAUU | 0.0565 µM | 0.183 µM |  | 
UCAUACAUGACAUGACAUGACAUGAGGAUCACCCAUGUUUACAAGGAUAUGUACAUGAAACAUGUACAGAAGGUGUAUUGGACU | 0.0424 µM | 0.15 µM |  | 
UUCAGACAUGAGGAUCACCCAUGUGAGGAUAUGAUGCGAUCGUCGAAAGACGAUAGCAUCAGAAGGCACGUAUG | 0.0829 µM | 0.135 µM |  | 
GCCAUCGCAUGAGGAUAUGGUCACCUUUGGUGACCAGAAGGCAUGUCAUAAGACAUGAGGAUCACCCAUGUAGUUAAGAUGGCA |  |  | 0.843 µM | 0.048 µM
UGGUCAUCAUCAGGAUAUUAACAUGGGCUACAUUAAGAAGGGAUAGUGAGAUACGAACUGAACGCACAUGAGGAUCACCCAUGU |  |  | 0.0396 µM | 0.0265 µM
AUAGGAUUGCGAGGAUAUUAGCGCGGGCCUUCAGACUUACGAAAUGACAUGAGGAUCACCCAUGUUAAGAAGGCGCAUCAAAUG | 0.00658 µM | 0.0583 µM |  | 
UUUCAUUACCCGAAGGAUAUCGCUCUUCCGACAUGAGGAUCACCCAUGUACUAGCCCUCCCUGCUCGAGAAGGUCGCGCGUGAAC |  |  | 0.103 µM | 0.0674 µM
GUUACAUGAGGAUCACCCAUGUAUGUGUGGGAGUAAGUGUCUUAGGAUAUCUAUUAUUUAAUUUAAGAGAAGGAAGAUUGUUGU |  |  | 0.118 µM | 0.133 µM
GUCAGCUCUUGAGGAUAUACAACACUGCUUCGGCAGUGUAUUAAGAUCACAUGAGGAUCACCCAUGUAGAAGGCACGAGCUGAU | 0.0132 µM | 0.17 µM |  | 
